Series [1] deals with T1, Nociceptin receptor (Homo sapiens, UniProt P41146). As to the kind of experiment: Displacement of [125I]Tyr14-NC/OFQ from human ORL1 receptor. Summed up:
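Membrane fractions of CHO cells expressing human ORL1; binding affinity from displacement of radioligand [125I]Tyr14-NC/OFQ.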

Series [2] addresses Voltage-gated inwardly rectifying potassium channel KCNH2 (Homo sapiens, UniProt Q12809). Nature of the series: Displacement of [35S]MK499 from human ERG expressed in HEK293 cells.
The target in series [3] is T1, Nociceptin receptor. As to the kind of experiment: Antagonist activity at ORL1 receptor expressed in CHO cells assessed as inhibition of NC/OFQ-stimulated [35S]GTPgammaS binding. It is filed as functional, cell-based. A digest of the protocol: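 Membrane fractions of CHO cells expressing ORL1 used; functional activity measured by [35S]GTPγS binding to G proteins.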
(GTPγS is a poorly hydrolysed GTP analogue; its binding reports G protein activation.)

The nature of series [4]: Lipophilicity, log D at pH 7.4 by shake-flask method. Type of series: physicochemical. As to conditions: buffer.
The next series concerns the target Mu-type opioid receptor (Homo sapiens, UniProt P35372). As to the kind of experiment: Displacement of [3H]diprenorphin from human cloned mu opioid receptor expressed in CHO cells. Type of series: cell-based. (In general: Displacement assays read how much labelled ligand stays bound in the presence of the test substance.)
The target in series [5] is Kappa-type opioid receptor (Homo sapiens, UniProt P41145). Nature of the series: Displacement of [3H]U69593 from human cloned kappa opioid receptor expressed in CHO cells. Type of series: cell-based.
Sequence of Kappa-type opioid receptor (P41145 whole entry): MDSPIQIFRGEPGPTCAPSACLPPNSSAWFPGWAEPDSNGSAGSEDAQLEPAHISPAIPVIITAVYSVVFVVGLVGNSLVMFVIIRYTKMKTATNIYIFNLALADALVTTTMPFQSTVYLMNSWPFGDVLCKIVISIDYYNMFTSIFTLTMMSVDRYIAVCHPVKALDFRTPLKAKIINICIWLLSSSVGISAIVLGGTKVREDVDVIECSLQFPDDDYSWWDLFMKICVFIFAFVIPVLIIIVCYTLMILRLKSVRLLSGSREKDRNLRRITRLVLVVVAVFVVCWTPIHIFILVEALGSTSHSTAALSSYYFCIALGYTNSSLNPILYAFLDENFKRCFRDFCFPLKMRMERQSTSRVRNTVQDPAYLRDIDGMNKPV

We go through 24 molecules from ChEMBL document CHEMBL1136886, “Optimization of benzimidazole series as opioid receptor-like 1 (ORL1) antagonists: SAR study directed toward improvement of selectivity over hERG activity” (Bioorg Med Chem Lett, 2009).

Sequence of Voltage-gated inwardly rectifying potassium channel KCNH2 (Q12809 whole entry): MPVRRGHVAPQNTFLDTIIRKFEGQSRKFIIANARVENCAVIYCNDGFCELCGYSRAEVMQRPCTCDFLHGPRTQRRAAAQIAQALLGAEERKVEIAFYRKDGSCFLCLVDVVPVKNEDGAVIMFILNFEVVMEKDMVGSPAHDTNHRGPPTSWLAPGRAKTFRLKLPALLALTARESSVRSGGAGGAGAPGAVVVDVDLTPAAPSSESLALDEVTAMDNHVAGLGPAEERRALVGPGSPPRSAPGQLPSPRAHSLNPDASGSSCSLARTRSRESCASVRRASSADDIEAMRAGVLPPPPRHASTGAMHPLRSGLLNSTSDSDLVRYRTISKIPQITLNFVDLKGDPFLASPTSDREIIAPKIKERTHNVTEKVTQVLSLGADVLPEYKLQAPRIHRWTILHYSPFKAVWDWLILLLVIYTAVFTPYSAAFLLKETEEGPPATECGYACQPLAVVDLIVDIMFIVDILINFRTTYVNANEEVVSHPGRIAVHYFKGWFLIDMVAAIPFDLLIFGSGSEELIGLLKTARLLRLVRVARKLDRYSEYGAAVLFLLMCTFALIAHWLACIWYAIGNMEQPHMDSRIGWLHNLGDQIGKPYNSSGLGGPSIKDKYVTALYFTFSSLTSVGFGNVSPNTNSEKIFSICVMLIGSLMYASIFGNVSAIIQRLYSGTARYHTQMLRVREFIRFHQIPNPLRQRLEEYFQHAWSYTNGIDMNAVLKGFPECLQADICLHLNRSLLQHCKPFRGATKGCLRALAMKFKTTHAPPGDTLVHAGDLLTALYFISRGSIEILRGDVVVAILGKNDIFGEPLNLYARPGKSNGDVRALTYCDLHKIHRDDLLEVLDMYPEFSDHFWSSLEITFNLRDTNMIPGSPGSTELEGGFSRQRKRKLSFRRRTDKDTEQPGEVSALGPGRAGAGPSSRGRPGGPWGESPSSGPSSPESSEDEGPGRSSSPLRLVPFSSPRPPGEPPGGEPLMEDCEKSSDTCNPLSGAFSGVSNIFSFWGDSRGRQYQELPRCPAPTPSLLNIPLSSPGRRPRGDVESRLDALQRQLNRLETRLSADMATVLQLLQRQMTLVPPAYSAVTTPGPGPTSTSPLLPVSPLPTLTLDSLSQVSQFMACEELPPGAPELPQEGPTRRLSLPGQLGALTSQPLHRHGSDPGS
T1 sequence (P41146 whole entry): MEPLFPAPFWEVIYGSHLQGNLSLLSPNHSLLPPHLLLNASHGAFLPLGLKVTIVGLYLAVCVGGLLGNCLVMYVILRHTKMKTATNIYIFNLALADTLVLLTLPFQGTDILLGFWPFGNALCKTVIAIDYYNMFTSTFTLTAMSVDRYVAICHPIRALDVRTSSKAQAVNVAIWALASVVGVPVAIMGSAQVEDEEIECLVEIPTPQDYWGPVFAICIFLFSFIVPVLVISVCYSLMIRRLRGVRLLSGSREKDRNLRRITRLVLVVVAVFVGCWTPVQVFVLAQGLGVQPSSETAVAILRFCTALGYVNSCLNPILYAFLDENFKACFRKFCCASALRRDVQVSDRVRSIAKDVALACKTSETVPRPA
Sequence of Mu-type opioid receptor (P35372 whole entry): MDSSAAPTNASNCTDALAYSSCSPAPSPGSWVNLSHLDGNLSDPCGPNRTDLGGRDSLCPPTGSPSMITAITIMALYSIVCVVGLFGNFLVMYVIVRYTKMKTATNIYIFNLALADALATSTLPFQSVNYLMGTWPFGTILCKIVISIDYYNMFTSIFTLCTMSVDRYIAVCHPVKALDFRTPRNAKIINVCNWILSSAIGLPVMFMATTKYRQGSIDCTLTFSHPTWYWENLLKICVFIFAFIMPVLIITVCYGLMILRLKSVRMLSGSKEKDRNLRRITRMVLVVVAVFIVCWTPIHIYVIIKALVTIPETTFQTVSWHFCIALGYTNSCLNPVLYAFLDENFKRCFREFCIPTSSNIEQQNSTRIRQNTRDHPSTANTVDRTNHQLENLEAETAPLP

Regarding `C[C@@H]1CN(CC(F)F)CCN1c1cc2[nH]c(SC(C)(C)C)nc2cc1Cl`, the IC50 (in general, the concentration that gives 50% inhibition) was 23 nM on Nociceptin receptor [1] and more than 10000 nM in series [2].

The molecule `CCN1CCN(c2cc3[nH]c(SC(C)(C)C)nc3cc2Cl)CC1` came in with an IC50 on Nociceptin receptor [1] of 22 nM.

For `CCN1CCN(c2cc3[nH]c(SC(C)(C)CCNC(=O)OC)nc3cc2Cl)CC1`, the half-inhibitory concentration (IC50) was 21 nM on Nociceptin receptor [1] and 8.6 nM at Nociceptin receptor [3].

As for `CCOC(=O)N1CCC(C)(Sc2nc3cc(Cl)c(N4CCN(CC)CC4)cc3[nH]2)CC1`, the 50% inhibitory concentration (IC50) at Nociceptin receptor [1] turned out to be 4.3 nM; at Nociceptin receptor [3], 1.1 nM.

In the case of `CCN1CCN(c2cc3[nH]c(S[C@]4(C)CC[C@@H](c5nc(C)no5)CC4)nc3cc2Cl)CC1`, the IC50 at Nociceptin receptor [1] came out at 1.7 nM; on Nociceptin receptor [3] it was 0.91 nM. In addition, in series [4], the logD (in general, the decadic logarithm of the distribution of all forms, ionised or not, between an organic phase and buffer at a given pH) is 3.8.

`C[C@@H]1CN(CC#N)CCN1c1cc2[nH]c(SC(C)(C)C)nc2cc1Cl` yielded an IC50 at Nociceptin receptor [1] of 61 nM.

Turning to `CCN1CCN(c2cc3[nH]c(S[C@]4(C)CC[C@@H](c5nnn(C)n5)CC4)nc3cc2Cl)CC1`, the IC50 at Nociceptin receptor [1] worked out at 2.2 nM; at Nociceptin receptor [3], 0.9 nM. In series [4], this molecule displayed a logD of 3.1.

As for `C[C@@H]1CN(CCC#N)CCN1c1cc2[nH]c(SC(C)(C)C)nc2cc1Cl`, the concentration for half-maximal inhibition (IC50) on Nociceptin receptor [1] is 27 nM; at Nociceptin receptor [3] it was 6.4 nM; in series [2] it was more than 10000 nM.

For the molecule `CCN1CCN(c2cc3[nH]c(S[C@]4(C)CC[C@@H](N(C)C(C)=O)CC4)nc3cc2Cl)CC1`, the IC50 on Nociceptin receptor [1] stood at 0.81 nM; on Nociceptin receptor [3] it was 1.3 nM; on Mu-type opioid receptor, 840 nM; in series [5] it was 160 nM. In series [4], this molecule displayed a logD of 2.7.

With `CCN1CCN(c2cc3[nH]c(S[C@]4(C)CC[C@@H](NS(C)(=O)=O)CC4)nc3cc2Cl)CC1`, the IC50 on Nociceptin receptor [1] is 2.1 nM; at Nociceptin receptor [3], 1.8 nM; in series [2] it was more than 10000 nM. Moreover, the logD in series [4] is 2.5.

For the molecule `CCN1CCN(c2cc3[nH]c(S[C@]4(C)CC[C@@H](c5nnco5)CC4)nc3cc2Cl)CC1`, the IC50 is 1.1 nM at Nociceptin receptor [1] and 0.59 nM on Nociceptin receptor [3].

Regarding `CCN1CCN(c2cc3[nH]c(S[C@]4(C)CC[C@@H](c5nnc(C)o5)CC4)nc3cc2Cl)CC1`, the figures for the IC50 at Nociceptin receptor [1] and at Nociceptin receptor [3] were 1.8 nM and 7.1 nM, respectively.

Molecule `C[C@@H]1CN(CC(F)(F)F)CCN1c1cc2[nH]c(SC(C)(C)C)nc2cc1Cl` yielded a 50% inhibitory concentration (IC50) on Nociceptin receptor [1] of 630 nM.

In the case of `CCN1CCN(c2cc3[nH]c(S[C@]4(C)CC[C@@H](NC(C)=O)CC4)nc3cc2Cl)CC1`, the values for the IC50 (on Nociceptin receptor [1]; on Nociceptin receptor [3]; in series [2]) were 1.9 nM, 1.1 nM and more than 10000 nM, respectively. In addition, in series [4], the logD worked out at 2.5.

As to `CCN1CCN(c2cc3[nH]c(S[C@]4(C)CC[C@H](NC(=O)OC)CC4)nc3cc2Cl)CC1`, the IC50 at Nociceptin receptor [1] amounted to 9.5 nM; on Nociceptin receptor [3] it was 2.1 nM; in series [2] it was 1500 nM.

With `CCN1CCN(c2cc3[nH]c(S[C@]4(C)CC[C@@H](NC(=O)OC)CC4)nc3cc2Cl)CC1`, the IC50 worked out at 2.4 nM on Nociceptin receptor [1], 0.72 nM on Nociceptin receptor [3] and 3500 nM in series [2]. The logD in series [4] was 3.4.

With `CCN1CCN(c2cc3[nH]c(S[C@]4(C)CC[C@@H](C(=O)NC)CC4)nc3cc2Cl)CC1`, the 50% inhibitory concentration (IC50) was 1 nM on Nociceptin receptor [1], 1.1 nM on Nociceptin receptor [3] and more than 10000 nM in series [2].

Regarding `CCN1CCN(c2cc3[nH]c(SC(C)(C)C)nc3cc2Cl)[C@H](C)C1`, the IC50 turned out to be 9.2 nM on Nociceptin receptor [1], 2.9 nM at Nociceptin receptor [3] and 990 nM in series [2].

As for `CCN1CCN(c2cc3[nH]c(S[C@]4(C)CC[C@@H](S(C)(=O)=O)CC4)nc3cc2Cl)CC1`, the IC50 on Nociceptin receptor [1] is 6.9 nM; on Nociceptin receptor [3] it was 4 nM; in series [2] it was more than 10000 nM.

In series [2], `C[C@@H]1CN(CCO)CCN1c1cc2[nH]c(SC(C)(C)C)nc2cc1Cl` yielded an IC50 of 1600 nM.

As for `CCN1CCN(c2cc3[nH]c(S[C@]4(C)CC[C@@H](N5CCCC5=O)CC4)nc3cc2Cl)CC1`, the concentration for half-maximal inhibition (IC50) on Nociceptin receptor [1] was 1.4 nM; on Nociceptin receptor [3], 0.55 nM; in series [2], more than 10000 nM. The molecule also showed a pH-dependent lipophilicity (logD) in series [4] of 2.9.

Turning to `CCN1CCN(c2cc3[nH]c(S[C@]4(C)CC[C@@H](c5nnnn5C)CC4)nc3cc2Cl)CC1`, the IC50 at Nociceptin receptor [1] came out at 7.4 nM; at Nociceptin receptor [3], 3.7 nM. In series [4], this molecule registered a logD of 2.3.

In the case of `CC(=O)CN1CCN(c2cc3[nH]c(SC(C)(C)C)nc3cc2Cl)C(C)C1` (racemic), the IC50 is 41 nM on Nociceptin receptor [3] and more than 10000 nM in series [2].

`CCN1CCN(c2cc3[nH]c(SC4(C)CCC(NC(=O)OC)C4)nc3cc2Cl)CC1` (racemic): on Nociceptin receptor [3], the IC50 turned out to be 46 nM.
